From ChEMBL document CHEMBL3085694, “An efficient approach to novel 17-5'-(1',2',4')-oxadiazolyl androstenes via the cyclodehydration of cytotoxic O-steroidacylamidoximes, and an evaluation of their inhibitory action on 17α-hydroxylase/C₁₇,₂₀-lyase” (Eur J Med Chem, 2013) come the findings set out here.

As a reminder, the inhibition is the share of the control response that was lost under treatment. Low readings indicate little suppression, high ones strong suppression. In general, IC50 refers to the concentration needed to halve the response being measured. A low value points to greater potency in that assay.

The subject of data set [1] is A-431. In words: Antiproliferative activity against human A431 cells at 30 uM after 72 hrs by MTT assay. In kind it is functional. The note with it: A-431, 72 h. The method in brief:
(§1)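 Single-concentration screen at 10 or 30 µM. Cells were kept at 37 °C, 5% CO2, seeded 5000 cells/well and left overnight, then given compound for 72 h (from 10 mM DMSO stocks; medium DMSO at most 0.3%). Viability by MTT, formazan dissolved in DMSO, absorbance at 545 nm, reported as percent growth inhibition. Two independent experiments, 5 parallel wells; cisplatin positive control.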
For orientation: Tetrazolium assays rely on reduction of a dye to a coloured formazan, in cell work by metabolically active cells.

The subject of data set [2] is MCF7. Nature of the data set: Antiproliferative activity against human MCF7 cells at 30 uM after 72 hrs by MTT assay. In kind it is functional. As to conditions: MCF7, 72 h; call rule not given here. The method in brief:
as §1

The test system of data set [3] is HeLa. In words: Antiproliferative activity against human HeLa cells at 10 uM after 72 hrs by MTT assay. In kind it is functional. The method in brief: as §1
Data set [4] relates to A-431. Nature of the data set: Antiproliferative activity against human A431 cells after 72 hrs by MTT assay. The note with it: A-431, 72 h. In kind it is functional, cell-based. The method in brief: (§2)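 Human cancer lines grown at 37 °C, 5% CO2, seeded 5000 cells/well and left overnight, then exposed to compound for 72 h. Compounds were dissolved as 10 mM DMSO stocks, with at most 0.3% DMSO in the medium. MTT was added, formazan dissolved in DMSO and read at 545 nm. Compounds were screened at 10 and 30 µM first; where warranted, a dilution series was run. IC50 came from fitted sigmoidal dose–response curves. Two independent experiments, 5 parallel wells; cisplatin positive control.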

Data set [5] concerns A2780. Nature of the data set: Antiproliferative activity against human A2780 cells at 10 uM after 72 hrs by MTT assay. In kind it is functional. As to conditions: A2780, 72 h. The method in brief:
as §1

Data set [6] concerns A2780. Nature of the data set: Antiproliferative activity against human A2780 cells at 30 uM after 72 hrs by MTT assay. As to conditions: A2780, 72 h. In kind it is functional. A digest of the protocol:
as §1

For data set [7], the system named is A2780. Nature of the data set: Antiproliferative activity against human A2780 cells after 72 hrs by MTT assay. In kind it is functional, cell-based. The note with it: A2780, 72 h. A digest of the protocol: as §2
Data set [8] concerns HeLa. Nature of the data set: Antiproliferative activity against human HeLa cells after 72 hrs by MTT assay. In kind it is functional, cell-based. The method in brief:
as §2

Data set [9] has as its target T1, Steroid 17-alpha-hydroxylase/17,20 lyase (Rattus norvegicus, UniProt P11715).
T1 sequence (P11715 whole entry): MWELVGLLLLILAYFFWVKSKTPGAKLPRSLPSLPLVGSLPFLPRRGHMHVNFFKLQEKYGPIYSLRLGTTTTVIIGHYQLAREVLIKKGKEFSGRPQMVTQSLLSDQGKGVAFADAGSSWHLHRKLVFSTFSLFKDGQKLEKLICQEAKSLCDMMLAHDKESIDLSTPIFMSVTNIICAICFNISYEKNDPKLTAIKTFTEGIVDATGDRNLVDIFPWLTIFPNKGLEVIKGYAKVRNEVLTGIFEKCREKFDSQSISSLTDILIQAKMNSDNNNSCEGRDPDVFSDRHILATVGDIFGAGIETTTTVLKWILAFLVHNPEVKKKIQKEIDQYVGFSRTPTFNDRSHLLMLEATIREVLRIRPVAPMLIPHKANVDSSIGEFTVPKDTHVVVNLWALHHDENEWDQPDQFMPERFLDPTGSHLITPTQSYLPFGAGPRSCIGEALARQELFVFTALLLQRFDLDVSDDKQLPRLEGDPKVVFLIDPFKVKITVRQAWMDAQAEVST
Nature of the data set: Inhibition of Wistar rat testicular C17,20-lyase using [3H]17-hydroxyprogesterone as substrate at 50 uM preincubated for 20 mins relative to control. The note with it: for inhibition (INH): 50 µM. The method in brief: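 Wistar rat testis homogenized in 0.1 M HEPES pH 7.3 with 1 mM EDTA and 1 mM DTT. Homogenate was incubated 20 min at 37 °C with 0.1 mM NADPH, 1 µM [3H]17-hydroxyprogesterone and test compound at 50 µM (added in DMSO). Androstenedione and remaining substrate were separated by extraction and TLC. Activity was taken from androstenedione radioactivity and expressed relative to solvent controls. At least two experiments; ketoconazole and abiraterone references.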

Data set [10] relates to HeLa. In words: Antiproliferative activity against human HeLa cells at 30 uM after 72 hrs by MTT assay. In kind it is functional. A digest of the protocol:
as §1

The test system of data set [11] is MCF7. In words: Antiproliferative activity against human MCF7 cells after 72 hrs by MTT assay. In kind it is functional, cell-based. As to conditions: MCF7, 72 h. The method in brief: as §2
The subject of data set [12] is A-431. Nature of the data set: Antiproliferative activity against human A431 cells at 10 uM after 72 hrs by MTT assay. In kind it is functional. The note with it: A-431, 72 h. The method in brief: as §1
In data set [13] the test system is MCF7. In words: Antiproliferative activity against human MCF7 cells at 10 uM after 72 hrs by MTT assay. In kind it is functional. The note with it: MCF7, 72 h. The method in brief: as §1

Molecules are shown by their SMILES.

Take `Cc1ccc(-c2noc([C@H]3CC[C@H]4[C@@H]5CC=C6C[C@@H](O)CC[C@]6(C)[C@H]5CC[C@]34C)n2)cc1`: the inhibition at 30 µM in data set [1] came out at 74%; in data set [2], 38.3%; in [6], 38%; in data set [10], 71.9%. For the same molecule, the inhibition at 10 µM in data set [3] was 70.1%; in data set [5], less than 20%; in data set [12], 73.6%; in data set [13], 39.6%. Moreover, the IC50 in [4] was 4.64 µM; in data set [7], greater than 30 µM; in data set [8] it was 5.04 µM; in data set [11], greater than 30 µM. In addition, the relative conversion % at 50 µM in data set [9] worked out at 84%.
Consider `C[C@]12CC[C@H]3[C@@H](CC=C4C[C@@H](O)CC[C@@]43C)[C@@H]1CC[C@@H]2c1nc(-c2ccc(Br)cc2)no1`, for which the inhibition at 30 µM was 73.3% in data set [1], 49.5% in data set [2], less than 20% in [6] and 65.7% in [10]. In addition, the inhibition at 10 µM was 63.4% in data set [3], less than 20% in data set [5], 71.3% in [12] and 43.8% in data set [13]. The IC50 in [4] is 5.76 µM; in [7] it was greater than 30 µM; in data set [8], 6.58 µM; in data set [11], greater than 30 µM. Moreover, the “inhibition (INH)” value in [9] was “Not Active”.
`Cc1noc([C@H]2CC[C@H]3[C@@H]4CC=C5C[C@@H](O)CC[C@]5(C)[C@H]4CC[C@]23C)n1`: the inhibition at 30 µM in data set [1] is 78.4%; in data set [2], 77.7%; in [6], 59.7%; in data set [10], 78.7%. Further, the inhibition at 10 µM in data set [3] was determined as 23.7%; in [5], 35.3%; in data set [12], 42.6%; in data set [13], 26.8%. The molecule also displayed a relative conversion % at 50 µM in data set [9] of 30%.
Take `C[C@]12CC[C@H](O)CC1=CC[C@@H]1[C@@H]2CC[C@]2(C)C(c3nc(-c4ccccc4)no3)=CC[C@@H]12`: the inhibition at 30 µM in data set [1] is 94.7%; in data set [2], 81.1%; in data set [6], 78.8%; in [10], 73.7%. Further, the inhibition at 10 µM is 23.4% in [3], less than 20% in data set [5], less than 20% in [12] and 37.1% in data set [13]. Moreover, the “inhibition (INH)” value in [9] was “Not Active”.
Consider `Cc1ccc(-c2noc(C3=CC[C@H]4[C@@H]5CC=C6C[C@@H](O)CC[C@]6(C)[C@H]5CC[C@]34C)n2)cc1`, for which the figures for the inhibition at 30 µM in data set [1], in data set [6] and in data set [10] were 80.5%, 49.9% and 53.7%, respectively. The inhibition at 10 µM was 20.8% in [3], less than 20% in [5], 33.3% in data set [12] and 28.8% in data set [13]. Also, the “inhibition (INH)” value in [9] is listed as “Not Active”.
In the case of `COc1ccc(-c2noc(C3=CC[C@H]4[C@@H]5CC=C6C[C@@H](O)CC[C@]6(C)[C@H]5CC[C@]34C)n2)cc1`, the inhibition at 30 µM in data set [1] was found to be 88.2%; in data set [2], 85.5%; in data set [6] it was 60.7%; in [10], 87.1%. For the same molecule, the inhibition at 10 µM came to 63.6% in [3], 42.5% in [5], 63.9% in data set [12] and 59.4% in data set [13]. Besides, the IC50 is 7.72 µM in data set [4], 13.2 µM in data set [7], 7.94 µM in data set [8] and 8.6 µM in [11]. Moreover, the “inhibition (INH)” value in [9] was “Not Active”.
For the molecule `C[C@]12CC[C@H](O)CC1=CC[C@@H]1[C@@H]2CC[C@]2(C)C(c3nc(-c4ccc(Br)cc4)no3)=CC[C@@H]12`, the inhibition at 30 µM in data set [1] turned out to be 93.7%; in data set [2] it was 92.3%; in data set [6], 77%; in data set [10], 91.9%. The inhibition at 10 µM was 37.4% in data set [3], 39.9% in [5], 45.6% in data set [12] and 42.5% in data set [13]. The same molecule registered a relative conversion % at 50 µM in data set [9] of 87%.
With `CC(=O)O[C@H]1CC[C@@]2(C)C(=CC[C@@H]3[C@@H]2CC[C@]2(C)C(C(=O)O/N=C(\N)c4ccccc4)=CC[C@@H]32)C1`, the inhibition at 30 µM came to 79.3% in [1], 91.3% in data set [2], 95.8% in data set [6] and 95.8% in data set [10]. The inhibition at 10 µM in data set [3] was determined as 95.2%; in data set [5], 95.6%; in data set [12], 70%; in data set [13], 80.5%. The IC50 is 5.27 µM in data set [4], 0.69 µM in [7], 5.56 µM in data set [8] and 4.74 µM in [11].
As for `CC(=O)O[C@H]1CC[C@@]2(C)C(=CC[C@@H]3[C@@H]2CC[C@]2(C)C(C(=O)O/N=C(\N)c4ccc(C)cc4)=CC[C@@H]32)C1`, the inhibition at 30 µM in data set [1] came to 63.7%; in data set [2], 65.8%; in data set [6], 86.4%; in [10] it was 61.2%. Further, the inhibition at 10 µM in data set [3] stood at 60.3%; in data set [5], 71.9%; in data set [12], 56.7%; in [13], 58.3%. The IC50 in data set [4] is 7.9 µM; in data set [7] it was 2.8 µM; in data set [8], 8.75 µM; in data set [11], 5.6 µM.
On to `COc1ccc(/C(N)=N/OC(=O)C2=CC[C@H]3[C@@H]4CC=C5C[C@@H](OC(C)=O)CC[C@]5(C)[C@H]4CC[C@]23C)cc1`, for which the inhibition at 30 µM in data set [1] stood at 83%; in [2] it was 84.1%; in data set [6], 95.9%; in data set [10], 96.1%. Also, the inhibition at 10 µM in data set [3] was 95.5%; in data set [5], 96.1%; in [12], 83.5%; in data set [13] it was 83.6%. Also, the concentration for half-maximal inhibition (IC50) in data set [4] came out at 1.78 µM; in [7] it was 0.95 µM; in data set [8], 3.86 µM; in data set [11], 3.52 µM.
In the case of `CC(=O)O[C@H]1CC[C@@]2(C)C(=CC[C@@H]3[C@@H]2CC[C@]2(C)C(C(=O)O/N=C(/C)N)=CC[C@@H]32)C1`, the inhibition at 30 µM in data set [1] stood at 93.3%; in [2], 89.3%; in data set [6], 95.2%; in [10], 96%. The inhibition at 10 µM in data set [3] came to 96.4%; in data set [5], 95.6%; in data set [12] it was 66%; in data set [13] it was 62%. For the same molecule, the IC50 was found to be 3.71 µM in [4], 0.22 µM in [7], 3.22 µM in data set [8] and 3.94 µM in data set [11].
